Assay results from ChEMBL document CHEMBL1155506 (J Med Chem, 2010).

Key:
[1] = Total clearance in Sprague-Dawley rat at 2 mg/kg, iv after 24 hrs by HPLC/MS/MS analysis; format: ADME, organism-based; design: dose 2 mg/kg, route intravenous; conditions: in vivo
Outline: (§1)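 Male rats fasted overnight before oral dosing; 10 mg/kg po and 2 mg/kg iv in 80% PEG400/20% phosphate buffered saline. Jugular vein blood was sampled at 0.25–21 h over 24 h, and heparin plasma was assayed by HPLC/MS/MS (MRM, positive electrospray, internal standard; LLOQ 1 ng/mL, ULOQ 2000 ng/mL). %F is taken relative to the 2 mg/kg iv dose. Mean of n = 3 animals.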

[2] = Antiplatelet activity in human platelet rich plasma assessed as inhibition of ADP-induced aggregation preincubated for 1 min before 5-HT and ADP challenge measured after 3 mins by turbidimetry
[3] = Cmax in Sprague-Dawley rat at 10 mg/kg, po after 24 hrs by HPLC/MS/MS assay; format: ADME, organism-based; design: dose 10 mg/kg, route oral; conditions: in vivo; outline: as §1
[4] = Bioavailability in Sprague-Dawley rat at 2 mg/kg, iv after 24 hrs by HPLC/MS/MS analysis; format: ADME, organism-based; conditions: in vivo; outline: as §1
[5] = Half life in Sprague-Dawley rat at 10 mg/kg, po by HPLC/MS/MS analysis; format: ADME, organism-based; design: dose 10 mg/kg, route oral; conditions: in vivo; outline: as §1
[6] = Volume of distribution at steady state in Sprague-Dawley rat at 2 mg/kg, iv after 24 hrs by HPLC/MS/MS analysis; format: ADME, organism-based; design: dose 2 mg/kg, route intravenous; conditions: in vivo, read-out: Vdss; outline: as §1
[7] = target: T1, 5-hydroxytryptamine receptor 2C (Homo sapiens, UniProt P28335); assay: Displacement of [125I]DOI from human recombinant 5HT2C receptor expressed in HEK293 cells by scintillation counting; format: cell-based
T1 sequence (P28335 whole entry): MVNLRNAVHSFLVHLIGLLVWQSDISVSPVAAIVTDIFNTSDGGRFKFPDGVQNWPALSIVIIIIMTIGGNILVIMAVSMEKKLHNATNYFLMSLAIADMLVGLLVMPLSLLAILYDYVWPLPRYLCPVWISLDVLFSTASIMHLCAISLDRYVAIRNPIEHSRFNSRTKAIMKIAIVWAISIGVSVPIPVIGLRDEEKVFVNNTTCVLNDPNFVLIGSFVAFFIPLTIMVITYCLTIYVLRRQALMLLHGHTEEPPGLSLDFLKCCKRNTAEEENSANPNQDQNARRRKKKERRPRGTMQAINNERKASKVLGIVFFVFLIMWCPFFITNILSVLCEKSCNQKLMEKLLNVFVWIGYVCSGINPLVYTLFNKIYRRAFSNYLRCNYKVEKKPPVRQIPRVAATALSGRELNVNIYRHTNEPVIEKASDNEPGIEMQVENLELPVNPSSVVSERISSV
Outline: (§2)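 Crude plasma membranes from HEK293 cells stably expressing the human receptor (5–25 μg protein), in 20 mM HEPES pH 7.4 with 10 mM MgCl2. Incubated with 0.5 nM [125I]DOI and test compound (1 pM–10 μM) for 1 h at room temperature; nonspecific binding defined with 10 μM cold DOI. Filtered, washed with ice-cold Tris buffer and scintillation counted in triplicate.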

[8] = AUC (0 to last) in Sprague-Dawley rat at 10 mg/kg, po after 24 hrs by HPLC/MS/MS analysis; format: ADME, organism-based; design: time 0 - last, dose 10 mg/kg, route oral; conditions: plasma; outline: as §1
[9] = target: T2, 5-hydroxytryptamine receptor 2A (Homo sapiens, UniProt P28223); assay: Displacement of [125I]DOI from human recombinant 5HT2A receptor expressed in HEK293 cells by scintillation counting; format: cell-based; outline: as §2
hERG (KCNH2) [10] = target: T3, hERG (KCNH2) (Homo sapiens, UniProt Q12809); assay: Inhibition of human ERG at 3 uM by patch clamp assay
hERG (KCNH2) [11] = target: T3, hERG (KCNH2); assay: Inhibition of human ERG at 1 uM by patch clamp assay
[12] = target: Voltage-gated inwardly rectifying potassium channel KCNH2 (Homo sapiens, UniProt Q12809); assay: Inhibition of human ERG by patch clamp assay
[13] = target: T2, 5-hydroxytryptamine receptor 2A; assay: Inverse agonist activity at human 5HT2A receptor expressed in HEK293 cells assessed as inhibition of inositol phosphate accumulation; format: functional, cell-based

T2 sequence (P28223 whole entry): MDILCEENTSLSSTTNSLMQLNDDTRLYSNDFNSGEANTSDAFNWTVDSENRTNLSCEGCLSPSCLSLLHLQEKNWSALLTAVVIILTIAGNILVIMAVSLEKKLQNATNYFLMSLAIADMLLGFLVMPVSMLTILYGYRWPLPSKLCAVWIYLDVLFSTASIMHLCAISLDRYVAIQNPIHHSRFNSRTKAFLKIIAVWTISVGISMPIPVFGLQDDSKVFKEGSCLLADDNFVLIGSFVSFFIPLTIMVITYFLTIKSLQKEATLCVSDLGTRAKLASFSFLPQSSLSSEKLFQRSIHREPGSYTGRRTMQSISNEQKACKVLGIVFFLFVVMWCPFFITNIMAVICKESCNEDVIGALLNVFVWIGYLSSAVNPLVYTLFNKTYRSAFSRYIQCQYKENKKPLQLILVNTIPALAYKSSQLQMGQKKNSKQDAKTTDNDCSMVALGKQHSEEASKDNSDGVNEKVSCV
T3 sequence (Q12809 whole entry): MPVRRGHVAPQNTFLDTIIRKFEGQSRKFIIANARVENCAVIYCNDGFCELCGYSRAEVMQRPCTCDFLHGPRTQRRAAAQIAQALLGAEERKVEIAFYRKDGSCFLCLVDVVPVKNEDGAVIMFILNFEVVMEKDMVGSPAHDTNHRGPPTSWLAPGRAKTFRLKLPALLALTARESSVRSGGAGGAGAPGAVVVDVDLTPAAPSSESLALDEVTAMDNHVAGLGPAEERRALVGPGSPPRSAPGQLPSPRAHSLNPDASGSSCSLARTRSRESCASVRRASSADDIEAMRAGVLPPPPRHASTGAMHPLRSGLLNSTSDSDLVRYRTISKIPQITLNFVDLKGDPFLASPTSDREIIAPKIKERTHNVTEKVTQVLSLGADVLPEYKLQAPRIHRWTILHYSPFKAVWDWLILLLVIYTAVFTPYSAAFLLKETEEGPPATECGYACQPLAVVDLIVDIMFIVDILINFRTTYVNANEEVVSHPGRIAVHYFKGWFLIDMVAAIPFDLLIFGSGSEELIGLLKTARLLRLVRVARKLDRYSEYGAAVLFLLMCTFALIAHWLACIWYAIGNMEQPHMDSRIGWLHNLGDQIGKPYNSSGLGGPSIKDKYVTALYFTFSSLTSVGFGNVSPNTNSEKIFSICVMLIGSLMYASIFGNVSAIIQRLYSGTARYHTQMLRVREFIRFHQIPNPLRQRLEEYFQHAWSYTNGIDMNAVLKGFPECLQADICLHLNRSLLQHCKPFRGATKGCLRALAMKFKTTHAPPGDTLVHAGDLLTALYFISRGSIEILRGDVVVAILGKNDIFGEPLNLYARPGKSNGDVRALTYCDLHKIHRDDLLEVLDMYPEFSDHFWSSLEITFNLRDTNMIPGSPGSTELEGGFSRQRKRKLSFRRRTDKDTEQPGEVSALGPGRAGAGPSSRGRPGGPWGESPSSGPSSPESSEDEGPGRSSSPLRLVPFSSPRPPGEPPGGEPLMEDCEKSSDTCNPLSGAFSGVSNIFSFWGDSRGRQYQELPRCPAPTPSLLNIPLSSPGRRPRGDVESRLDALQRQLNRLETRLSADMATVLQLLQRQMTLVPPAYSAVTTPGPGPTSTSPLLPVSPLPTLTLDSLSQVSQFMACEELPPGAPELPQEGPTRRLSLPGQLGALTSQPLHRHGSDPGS
Voltage-gated inwardly rectifying potassium channel KCNH2, sequence (Q12809 whole entry): as above

SMILES	clearance [1] [mL/min/kg]	IC50 [2] [nM]	Cmax [3] [ng/mL]	bioavailability [4] [%]	half-life [5] [h]	Vd [6] [L/kg]	Ki [7] [nM]	AUC(0-t) at 24 h [8] [ng·h/mL]	Ki [9] [nM]	IC50 [13] [nM]	inhibition at 3 µM (hERG (KCNH2) [10]) [%]	inhibition at 1 µM (hERG (KCNH2) [11]) [%]	IC50 [12] [nM]
Cn1nccc1-c1cc(NC(=O)c2ccc(F)cc2)ccc1OCCN1CCOCC1		100					> 10000		18				
COc1cccc(C(=O)Nc2ccc(OCCN3CCN(S(C)(=O)=O)CC3)c(-c3ccnn3C)c2)c1							> 10000		28		23		
Cn1nccc1-c1cc(NC(=O)c2ccc(F)cc2F)ccc1OCCN1CCOCC1	233	27	56	22	1.5	11.7	> 10000	171	8.6			16	4100
CC(=O)N1CCN(CCOc2ccc(NC(=O)c3cccc(F)c3)cc2-c2ccnn2C)CC1		40					> 10000		15				
COc1cccc(C(=O)Nc2ccc(OCCN)c(-c3ccnn3C)c2)c1		6.9					2350		2.2		22		

Further lines, with some results ahead:

clearance [1] [mL/min/kg]	IC50 [2] [nM]	Cmax [3] [ng/mL]	bioavailability [4] [%]	half-life [5] [h]	Vd [6] [L/kg]	Ki [7] [nM]	AUC(0-t) at 24 h [8] [ng·h/mL]	Ki [9] [nM]	IC50 [13] [nM]	SMILES	inhibition at 3 µM (hERG (KCNH2) [10]) [%]	inhibition at 1 µM (hERG (KCNH2) [11]) [%]	IC50 [12] [nM]
160	18	202	27	1.8	5.1	> 10000	288	0.7		Cn1nccc1-c1cc(NC(=O)c2cccc(C(F)(F)F)c2)ccc1OCCN1CCOCC1			
						> 10000		287		Cn1nccc1-c1cc(NC(=O)c2cccc(C(F)(F)F)c2)ccc1OCCN1CCNC(=O)C1			
	61					5900		2.4		Cn1nccc1-c1cc(NC(=O)c2ccc(C(F)(F)F)cc2)ccc1OCCN1CCOCC1		33	
	189					9250		12		Cn1nccc1-c1cc(NC(=O)c2cccc(C(F)(F)F)c2)ccc1OCCN1CCC(F)(F)C1	50		
	3.2					1140		0.6	23	Cn1nccc1-c1cc(NC(=O)c2cccc(C(F)(F)F)c2)ccc1OCCN1CCCC1		80	
